Experimental data taken from ChEMBL document CHEMBL1828575, “Design, synthesis and antiproliferative activities of biarylolefins based on polyhydroxylated and carbohydrate scaffolds” (Eur J Med Chem, 2011).

What was measured:
Type in all cases: functional
LOX IMVI [1] = assay: Antitumor activity against human LOXIMVI cells after 48 hrs by SRB assay
How it was run: (§1)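 NCI60 panel in RPMI 1640 with 5% FBS and 2 mM L-glutamine. Cells were plated at 5000–40,000/well by doubling time, held 24 h, then time-zero plates were TCA-fixed. Five concentrations (10-fold or half-log dilutions of DMSO stocks) were applied for 48 h at 37 °C, 5% CO2. Cells were fixed with cold TCA (10% final adherent, 16% suspension) and stained with 0.4% SRB. Bound dye was dissolved in 10 mM Tris and read at 515 nm. GI50, TGI and LC50 were calculated per line.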

EKVX = assay: Antitumor activity against human EKVX cells after 48 hrs by SRB assay; how it was run: as §1
SNB-19 = assay: Antitumor activity against human SNB19 cells after 48 hrs by SRB assay; conditions: SNB-19, 48 h
How it was run: (§2)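 NCI60 panel cells grown in RPMI 1640 with 5% FBS and 2 mM L-glutamine, plated at 5000–40,000 cells/well and preincubated 24 h at 37 °C, 5% CO₂. Compound was added from DMSO at five concentrations, 10-fold or 1/2 log dilutions, then incubated 48 h.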

OVCAR-8 [2] = assay: Antitumor activity against human OVCAR8 cells after 48 hrs by SRB assay; conditions: OVCAR-8, 48 h; how it was run: as §1
LOX IMVI [3] = assay: Cytotoxicity against human LOXIMVI cells assessed as cellular growth at 10 uM after 48 hrs by SRB assay
How it was run: (§3)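 NCI60 single-dose screen of cells in RPMI 1640 with 5% FBS and 2 mM L-glutamine, preincubated 24 h at 37 °C, 5% CO₂. Cells were then exposed 48 h to compound added from DMSO stock. TCA-fixed, stained with 0.4% SRB in 1% acetic acid, dye solubilised in 10 mM Tris base and read at 515 nm. Growth is given as percent of untreated control.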

U-251 = assay: Cytotoxicity against human U251 cells assessed as cellular growth at 10 uM after 48 hrs by SRB assay
How it was run: (§4)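 NCI-60 panel lines grown in RPMI 1640 with 5% FBS and 2 mM L-glutamine. Plated at 5000–40,000 cells/well and preincubated 24 h at 37 °C, 5% CO₂, with time-zero plates fixed in TCA. Compounds, dissolved in DMSO and diluted in medium, were applied for 48 h. Cells were TCA-fixed (10% final for adherent, 16% for suspension) and stained with 0.4% SRB in 1% acetic acid. Dye was solubilised in 10 mM Tris base and read at 515 nm; growth was expressed as a percentage of untreated control.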

HL-60(TB) = assay: Cytotoxicity against human HL-60(TB) cells assessed as cellular growth at 10 uM after 48 hrs by SRB assay
MDA-MB-468 = assay: Antitumor activity against human MDA-MB-468 cells after 48 hrs by SRB assay; conditions: MDA-MB-468, 48 h; how it was run: as §1
NCI-H522 = assay: Antitumor activity against human NCI-H522 cells after 48 hrs by SRB assay; conditions: NCI-H522, 48 h; how it was run: as §1
786-0 = assay: Antitumor activity against human 786-0 cells after 48 hrs by SRB assay; conditions: 786-0, 48 h; how it was run: as §1
SN12C = assay: Antitumor activity against human SN12C cells after 48 hrs by SRB assay; how it was run: as §2
MDA-MB-435 = assay: Cytotoxicity against human MDA-MB-435 cells assessed as cellular growth at 10 uM after 48 hrs by SRB assay; how it was run: as §4
NCI-H460 = assay: Cytotoxicity against human NCI-H460 cells assessed as cellular growth at 10 uM after 48 hrs by SRB assay; how it was run: as §4
SR = assay: Antitumor activity against human SR cells after 48 hrs by SRB assay; how it was run: as §2
T47D = assay: Antitumor activity against human T47D cells after 48 hrs by SRB assay; how it was run: as §2
OVCAR-4 = assay: Antitumor activity against human OVCAR4 cells after 48 hrs by SRB assay; conditions: OVCAR-4, 48 h; how it was run: as §1
HT-29 = assay: Cytotoxicity against human HT-29 cells assessed as cellular growth at 10 uM after 48 hrs by SRB assay; how it was run: as §3
OVCAR-8 [4] = assay: Cytotoxicity against human OVCAR8 cells assessed as cellular growth at 10 uM after 48 hrs by SRB assay; how it was run: as §4
SF-268 = assay: Cytotoxicity against human SF268 cells assessed as cellular growth at 10 uM after 48 hrs by SRB assay; how it was run: as §4
CAKI-1 = assay: Cytotoxicity against human Caki1 cells assessed as cellular growth at 10 uM after 48 hrs by SRB assay; how it was run: as §3
CCRF-CEM = assay: Antitumor activity against human CCRF-CEM cells after 48 hrs by SRB assay; how it was run: as §1
DU-145 = assay: Antitumor activity against human DU145 cells after 48 hrs by SRB assay; conditions: DU-145, 48 h; how it was run: as §1
PC-3 = assay: Antitumor activity against human PC3 cells after 48 hrs by SRB assay; conditions: PC-3, 48 h; how it was run: as §1
[5] = read-out: LC50 (the source's name)
[6] = read-out: pLC50 (the source's name) (converted)

COc1ccc(/C(=C2/O[C@@H]([C@H]3COC(C)(C)O3)[C@H]3OC(C)(C)O[C@@H]23)c2cc(OC)c(OC)c(OC)c2)cc1O
GI50 (LOX IMVI [1]): 5.18 µM
TGI (LOX IMVI [1]): > 100 µM
CC50 (LOX IMVI [1]; [5]): > 100 µM
GI50 (EKVX; read-out: GI50): 5.57 µM
CC50 (EKVX; [5]): > 100 µM
TGI (EKVX; read-out: TGI): > 100 µM
GI50 (EKVX; read-out: pGI50 (converted)): 56.2 µM
CC50 (EKVX; [6]): > 100 µM
TGI (EKVX; read-out: pTGI): > 100 µM
GI50 (SNB-19): 4.28 µM
TGI (SNB-19): > 100 µM
CC50 (SNB-19; [5]): > 100 µM
GI50 (OVCAR-8 [2]; read-out: GI50): 5.27 µM
CC50 (OVCAR-8 [2]; [5]): > 100 µM
TGI (OVCAR-8 [2]; read-out: TGI): > 100 µM
GI50 (OVCAR-8 [2]; read-out: pGI50 (converted)): 5.25 µM
CC50 (OVCAR-8 [2]; [6]): > 100 µM
TGI (OVCAR-8 [2]; read-out: pTGI): > 100 µM
Activity (LOX IMVI [3]): 36.94%
Activity (U-251): 46.2%
Activity (HL-60(TB)): 20.71%
GI50 (MDA-MB-468; read-out: GI50): 1.45 µM
CC50 (MDA-MB-468; [5]): 80.6 µM
TGI (MDA-MB-468; read-out: TGI): 34.1 µM
GI50 (MDA-MB-468; read-out: pGI50 (converted)): 14.5 µM
CC50 (MDA-MB-468; [6]): > 100 µM
TGI (MDA-MB-468; read-out: pTGI (converted)): 33.9 µM
GI50 (NCI-H522): 2.73 µM
TGI (NCI-H522): 9.08 µM
CC50 (NCI-H522; [5]): > 100 µM
GI50 (786-0): 21.2 µM
LC50 (786-0): > 100 µM
TGI (786-0): 60.6 µM
GI50 (SN12C; read-out: GI50): 5.82 µM
CC50 (SN12C; [5]): > 100 µM
TGI (SN12C; read-out: TGI): > 100 µM
GI50 (SN12C; read-out: pGI50 (converted)): 5.62 µM
CC50 (SN12C; [6]): > 100 µM
TGI (SN12C; read-out: pTGI): > 100 µM
Activity (MDA-MB-435): 44.7%
Activity (NCI-H460): 79.36%
GI50 (SR; read-out: GI50): 6.27 µM
CC50 (SR; [5]): > 100 µM
TGI (SR; read-out: TGI): > 100 µM
GI50 (SR; read-out: pGI50 (converted)): 6.31 µM
CC50 (SR; [6]): > 100 µM
TGI (SR; read-out: pTGI): > 100 µM
GI50 (T47D; read-out: GI50): 2.51 µM
CC50 (T47D; [5]): > 100 µM
TGI (T47D; read-out: TGI): > 100 µM
GI50 (T47D; read-out: pGI50 (converted)): 25.1 µM
CC50 (T47D; [6]): > 100 µM
TGI (T47D; read-out: pTGI (converted)): > 100 µM
CC50 (OVCAR-4; [5]): > 100 µM
GI50 (OVCAR-4; read-out: pGI50 (converted)): 9.12 µM
CC50 (OVCAR-4; [6]): > 100 µM
TGI (OVCAR-4; read-out: pTGI (converted)): > 100 µM
Activity (HT-29): 107.45%
Activity (OVCAR-8 [4]): 68.27%
Activity (SF-268): 36.3%
Activity (CAKI-1): 93.05%
GI50 (CCRF-CEM; read-out: GI50): 3.75 µM
CC50 (CCRF-CEM; [5]): > 100 µM
TGI (CCRF-CEM; read-out: TGI): > 100 µM
GI50 (CCRF-CEM; read-out: pGI50 (converted)): 3.72 µM
CC50 (CCRF-CEM; [6]): > 100 µM
TGI (CCRF-CEM; read-out: pTGI): > 100 µM
GI50 (DU-145; read-out: GI50): 3.29 µM
CC50 (DU-145; [5]): > 100 µM
TGI (DU-145; read-out: TGI): 13.8 µM
GI50 (DU-145; read-out: pGI50 (converted)): 3.31 µM
CC50 (DU-145; [6]): > 100 µM
TGI (DU-145; read-out: pTGI (converted)): 13.2 µM
GI50 (PC-3; read-out: GI50): 5.11 µM
CC50 (PC-3; [5]): > 100 µM
TGI (PC-3; read-out: TGI): > 100 µM
GI50 (PC-3; read-out: pGI50 (converted)): 5.13 µM
CC50 (PC-3; [6]): > 100 µM
TGI (PC-3; read-out: pTGI): > 100 µM
